ChEMBL document CHEMBL4038284, “Synthesis of novel quinoline-based 4,5-dihydro-1H-pyrazoles as potential anticancer, antifungal, antibacterial and antiprotozoal agents” (Eur J Med Chem, 2017)
Converted amounts (≈) assume the structure as drawn. The source made the active and inactive calls. The calls are words filed in the database; no cut-off is given here.

Experiments:
[1] = system: K562; test: Growth inhibition of human K562 cells at 10 uM incubated for 48 hrs by sulforhodamine B assay; assay type: functional, cell-based
Outline: (§1)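 NCI 60-line panel, single 10 μM dose. Cells were grown in RPMI-1640 with 5% FBS and 2 mM L-glutamine and pre-incubated 24 h before compound addition (DMSO stock). Exposure was 48 h at 37 °C, 5% CO2. Cells were fixed with cold TCA (10% final), stained with 0.4% SRB, bound dye dissolved in 10 mM Tris base, A515 read. Growth was taken relative to time-zero and untreated control plates.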

[2] = system: RPMI-8226; test: Growth inhibition of human RPMI8226 cells at 10 uM incubated for 48 hrs by sulforhodamine B assay; assay type: functional, cell-based; outline: as §1
[3] = system: HOP-62; test: Growth inhibition of human HOP62 cells at 10 uM incubated for 48 hrs by sulforhodamine B assay; assay type: functional, cell-based
Outline: (§2)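 NCI 60-cell-line screen at a single 10 µM dose. Cells in RPMI-1640 with 5% FBS and 2 mM L-glutamine, pre-incubated 24 h, then treated for 48 h at 37 °C. TCA fixation, sulforhodamine B staining, absorbance at 515 nm. Percentage growth calculated against time-zero and untreated controls.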

[4] = system: HOP-92; test: Growth inhibition of human HOP92 cells at 10 uM incubated for 48 hrs by sulforhodamine B assay; assay type: functional, cell-based; outline: as §1
[5] = system: HCC 2998; test: Growth inhibition of human HCC2998 cells at 10 uM incubated for 48 hrs by sulforhodamine B assay; assay type: functional, cell-based; outline: as §2
[6] = system: HCT-116; test: Growth inhibition of human HCT116 cells at 10 uM incubated for 48 hrs by sulforhodamine B assay; assay type: functional, cell-based; outline: as §2
[7] = system: HT-29; test: Growth inhibition of human HT-29 cells at 10 uM incubated for 48 hrs by sulforhodamine B assay; assay type: functional, cell-based; outline: as §1
[8] = system: SF-295; test: Growth inhibition of human SF295 cells at 10 uM incubated for 48 hrs by sulforhodamine B assay; assay type: functional, cell-based; outline: as §1
[9] = system: SNB-19; test: Growth inhibition of human SNB19 cells at 10 uM incubated for 48 hrs by sulforhodamine B assay; assay type: functional, cell-based
Outline: (§3)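 NCI-60 single-dose screen at 10 µM for 48 h. Cells were grown in RPMI-1640 with 5% FBS and 2 mM L-glutamine and preincubated 24 h before compound. Time-zero plates were TCA-fixed at compound addition. After exposure, cells were TCA-fixed, stained with SRB and read at 515 nm. Percentage growth was calculated against time-zero and untreated-control absorbances.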

[10] = system: MDA-MB-435; test: Growth inhibition of human MDA-MB-435 cells at 10 uM incubated for 48 hrs by sulforhodamine B assay; assay type: functional, cell-based; outline: as §1
[11] = system: SK-MEL-5; test: Growth inhibition of human SK-MEL-5 cells at 10 uM incubated for 48 hrs by sulforhodamine B assay; assay type: functional, cell-based; outline: as §3
[12] = system: UACC-62; test: Growth inhibition of human UACC62 cells at 10 uM incubated for 48 hrs by sulforhodamine B assay; assay type: functional, cell-based; outline: as §3
[13] = system: OVCAR-3; test: Growth inhibition of human OVCAR3 cells at 10 uM incubated for 48 hrs by sulforhodamine B assay; assay type: functional, cell-based; outline: as §1
[14] = system: OVCAR-4; test: Growth inhibition of human OVCAR4 cells at 10 uM incubated for 48 hrs by sulforhodamine B assay; assay type: functional, cell-based; outline: as §1
[15] = system: OVCAR-8; test: Growth inhibition of human OVCAR8 cells at 10 uM incubated for 48 hrs by sulforhodamine B assay; assay type: functional, cell-based; outline: as §1
[16] = system: SK-OV-3; test: Growth inhibition of human SKOV3 cells at 10 uM incubated for 48 hrs by sulforhodamine B assay; assay type: functional, cell-based; outline: as §3
[17] = system: RXF 393; test: Growth inhibition of human RXF393 cells at 10 uM incubated for 48 hrs by sulforhodamine B assay; assay type: functional, cell-based; outline: as §1
[18] = system: UO-31; test: Growth inhibition of human UO31 cells at 10 uM incubated for 48 hrs by sulforhodamine B assay; assay type: functional, cell-based; outline: as §3
[19] = system: PC-3; test: Growth inhibition of human PC3 cells at 10 uM incubated for 48 hrs by sulforhodamine B assay; assay type: functional, cell-based; outline: as §1
[20] = system: MDA-MB-231; test: Growth inhibition of human MDA-MB-231 cells at 10 uM incubated for 48 hrs by sulforhodamine B assay; assay type: functional, cell-based; outline: as §1
[21] = system: T47D; test: Growth inhibition of human T47D cells at 10 uM incubated for 48 hrs by sulforhodamine B assay; assay type: functional, cell-based; outline: as §3
[22] = system: MDA-MB-468; test: Growth inhibition of human MDA-MB-468 cells at 10 uM incubated for 48 hrs by sulforhodamine B assay; assay type: functional, cell-based; outline: as §1
[23] = system: Candida albicans; test: Antifungal activity against Candida albicans ATCC 10231 incubated for 48 hrs under dark condition by broth microdilution method; assay type: functional; settings: ATCC 10231, 48 h
Outline: (§4)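 CLSI M27-A3 broth microdilution in RPMI-1640, DMSO ≤1%, compounds at 250-0.98 µg/mL final. Inoculum 1-5 × 10^3 CFU/mL. Incubated 48 h at 30 °C in a moist dark chamber, read at OD405. MIC80 and MIC50 taken from % inhibition dose-response curves (mean ± SEM, triplicate). Amphotericin B was the positive control.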

[24] = system: Cryptococcus neoformans; test: Antifungal activity against Cryptococcus neoformans ATCC 32264 incubated for 48 hrs under dark condition by broth microdilution method; assay type: functional; settings: ATCC 32264, 48 h; outline: as §4
[25] = system: Candida albicans; test: Growth inhibition of Candida albicans ATCC 10231 at 250 ug/ml incubated for 48 hrs under dark condition by broth microdilution method relative to control; assay type: functional; settings: ATCC 10231, 48 h, read-out: GI
Outline: (§5)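 CLSI M27-A3 broth microdilution in RPMI-1640, DMSO ≤1%. Inoculum 1-5 × 10^3 CFU/mL. Incubated 48 h at 30 °C, dark. % inhibition = 100 − (OD405 test − sterility control)/(OD405 growth control − sterility control), with growth and sterility control wells. Triplicate.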

[26] = system: Candida albicans; test: Growth inhibition of Candida albicans ATCC 10231 at 15.62 ug/ml incubated for 48 hrs under dark condition by broth microdilution method relative to control; assay type: functional; settings: ATCC 10231, 48 h, read-out: GI; outline: as §5
[27] = system: Candida albicans; test: Growth inhibition of Candida albicans ATCC 10231 at 7.8 ug/ml incubated for 48 hrs under dark condition by broth microdilution method relative to control; assay type: functional; settings: ATCC 10231, 48 h, read-out: GI; outline: as §5
[28] = system: Cryptococcus neoformans; test: Growth inhibition of Cryptococcus neoformans ATCC 32264 at 31.25 ug/ml incubated for 48 hrs under dark condition by broth microdilution method relative to control; assay type: functional; settings: ATCC 32264, 48 h, read-out: GI; outline: as §5
[29] = system: Cryptococcus neoformans; test: Growth inhibition of Cryptococcus neoformans ATCC 32264 at 15.62 ug/ml incubated for 48 hrs under dark condition by broth microdilution method relative to control; assay type: functional; settings: ATCC 32264, 48 h, read-out: GI; outline: as §5
[30] = system: Cryptococcus neoformans; test: Growth inhibition of Cryptococcus neoformans ATCC 32264 at 3.4 ug/ml incubated for 48 hrs under dark condition by broth microdilution method relative to control; assay type: functional; settings: ATCC 32264, 48 h, read-out: GI
[31] = system: Staphylococcus aureus; test: Antibacterial activity against methicillin-sensitive Staphylococcus aureus ATCC 25923 after 24 hrs by resazurin dye based microdilution assay; assay type: functional; settings: ATCC 25923, 24 h
Outline: (§6)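 MIC taken as the lowest concentration giving visible inhibition and/or by resazurin (1 mg/mL). Gentamicin was the control. Run in duplicate, repeated at least three times.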

[32] = system: Escherichia coli; test: Antibacterial activity against Escherichia coli ATCC 25922 after 24 hrs by resazurin dye based microdilution assay; assay type: functional; settings: ATCC 25922, 24 h; outline: as §6

Compound	growth inhibition (GI) [1]	growth inhibition (GI) [2]	growth inhibition (GI) [3]	growth inhibition (GI) [4]	growth inhibition (GI) [5]	growth inhibition (GI) [6]	growth inhibition (GI) [7]	growth inhibition (GI) [8]	growth inhibition (GI) [9]	growth inhibition (GI) [10]	growth inhibition (GI) [11]	growth inhibition (GI) [12]	growth inhibition (GI) [13]	growth inhibition (GI) [14]	growth inhibition (GI) [15]	growth inhibition (GI) [16]	growth inhibition (GI) [17]	growth inhibition (GI) [18]	growth inhibition (GI) [19]	growth inhibition (GI) [20]	also measured
Clc1ccc(C2=NN(c3ccc(Cl)cc3)C(c3cccc(Nc4ccnc5cc(Cl)ccc45)c3)C2)cc1 (stereo unspecified)	inactive	inactive	inactive	inactive	inactive	inactive	inactive	inactive	inactive	inactive	inactive	inactive	inactive	inactive	inactive	inactive	inactive	inactive	inactive	inactive	growth inhibition (GI) [21]: inactive; growth inhibition (GI) [22]: inactive; MIC50 [23]: ≥ 250 µg/mL; MIC80 [23]: ≥ 250 µg/mL; MIC50 [24]: 250 µg/mL (≈ 460 µM); MIC80 [24]: ≥ 250 µg/mL; inhibition of growth at 250 µg/mL [25]: 40.4%; inhibition of growth at 15.62 µg/mL [26]: 6.09%; inhibition of growth at 7.8 µg/mL [27]: 2.96%; inhibition of growth at 31.25 µg/mL [28]: 24.3%; inhibition of growth at 15.62 µg/mL [29]: 23.1%; inhibition of growth at 3.4 µg/mL [30]: 17.4%; MIC [31]: > 1000 µg/mL; MIC [32]: > 1000 µg/mL
Clc1ccc(C2=NN(c3ccccc3)C(c3cccc(Nc4ccnc5cc(Cl)ccc45)c3)C2)cc1 (stereo unspecified)	inactive	inactive	inactive	inactive	inactive	inactive	inactive	inactive	inactive	inactive	inactive	inactive	inactive	inactive	inactive	inactive	inactive	inactive	inactive	inactive	growth inhibition (GI) [21]: inactive; growth inhibition (GI) [22]: inactive; MIC50 [23]: ≥ 250 µg/mL; MIC80 [23]: ≥ 250 µg/mL; MIC50 [24]: ≥ 250 µg/mL; MIC80 [24]: ≥ 250 µg/mL; inhibition of growth at 250 µg/mL [25]: 19.8%; inhibition of growth at 15.62 µg/mL [26]: 4.29%; inhibition of growth at 7.8 µg/mL [27]: 3.8%; inhibition of growth at 31.25 µg/mL [28]: 0%; inhibition of growth at 15.62 µg/mL [29]: 0%; inhibition of growth at 3.4 µg/mL [30]: 0%; MIC [31]: > 1000 µg/mL; MIC [32]: > 1000 µg/mL
COc1ccc(C2=NN(C=O)C(c3cccc(Nc4ccnc5cc(Cl)ccc45)c3)C2)cc1 (stereo unspecified)	Active	Active	Active	Active	Active	Active	Active	Active	Active	Active	Active	Active	Active	Active	Active	Active	Active	Active	Active	Active	growth inhibition (GI) [21]: Active; growth inhibition (GI) [22]: Active; MIC50 [23]: ≥ 250 µg/mL; MIC80 [23]: ≥ 250 µg/mL; MIC50 [24]: 125 µg/mL (≈ 274 µM); MIC80 [24]: ≥ 250 µg/mL; inhibition of growth at 250 µg/mL [25]: 34.5%; inhibition of growth at 15.62 µg/mL [26]: 12.9%; inhibition of growth at 7.8 µg/mL [27]: 7.43%; inhibition of growth at 31.25 µg/mL [28]: 29.1%; inhibition of growth at 15.62 µg/mL [29]: 23.6%; inhibition of growth at 3.4 µg/mL [30]: 4.06%; MIC [31]: > 1000 µg/mL; MIC [32]: > 1000 µg/mL
Clc1ccc(C2=NN(c3cc(Cl)cc(Cl)c3)C(c3cccc(Nc4ccnc5cc(Cl)ccc45)c3)C2)cc1 (stereo unspecified)	inactive	inactive	inactive	inactive	inactive	inactive	inactive	inactive	inactive	inactive	inactive	inactive	inactive	inactive	inactive	inactive	inactive	inactive	inactive	inactive	growth inhibition (GI) [21]: inactive; growth inhibition (GI) [22]: inactive; MIC50 [23]: ≥ 250 µg/mL; MIC80 [23]: ≥ 250 µg/mL; MIC50 [24]: ≥ 250 µg/mL; MIC80 [24]: ≥ 250 µg/mL; inhibition of growth at 250 µg/mL [25]: 35%; inhibition of growth at 15.62 µg/mL [26]: 10.8%; inhibition of growth at 7.8 µg/mL [27]: 6.01%; inhibition of growth at 31.25 µg/mL [28]: 0%; inhibition of growth at 15.62 µg/mL [29]: 0%; inhibition of growth at 3.4 µg/mL [30]: 0%; MIC [31]: > 1000 µg/mL; MIC [32]: > 1000 µg/mL
